Assay results taken from article PMC5731780 (Structure (London, England : 1993), 2017).
Several values for one entry are separate records, joined by “and”; a condition that tells them apart may be missing. Equal values may be shown once. Each block holds one molecule with its values, some of them ahead of it.

Key:
[1] = tested on: Rpn11 in purified proteasome; test: Proteasome/Rpn11 inhibition assay; format: biochemical, human
Outline: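 Human erythrocyte proteasome was used with Ub4pep substrate: His6, four head-to-tail Ub repeats and a 30-mer peptide whose cysteine carried Oregon Green 488. Compounds were screened at 10 μM. IC50 came from 0–100 μM series in quadruplicate.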

CFTR ubiquitination = test: In vitro CFTR ubiquitination assay; format: biochemical, yeast
Ub [2] = target: T1, Ub (Homo sapiens, UniProt P0CG48); test: NMR titration of 15N-labeled Ub; format: binding
Ub^72 [3] = target: T2, Ub^72 (Homo sapiens, UniProt P0CG48); test: NMR titration of 15N-labeled Ub^72; format: binding
Outline: (§1)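 Unlabeled ubistatin was added in increasing amounts to 15N-labeled Ub variant in 20 mM phosphate (pH 6.8), 0.02% NaN3, 5% D2O at 23°. Binding was followed in 1H-15N HSQC or SOFAST-HMQC spectra. Signal shifts were quantified as CSPs and fitted against bound fraction to give Kd.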

Ub^R74A [4] = target: T3, Ub^R74A (Homo sapiens, UniProt P0CG48, R74A); test: NMR titration of 15N-labeled Ub^R74A; format: binding
Outline: as §1

Ub^R74E [5] = target: T4, Ub^R74E (Homo sapiens, UniProt P0CG48, R74E); test: NMR titration of 15N-labeled Ub^R74E; format: binding
Outline: as §1

Ub^R42E = Ub^R42E (Homo sapiens, UniProt P0CG48, R42E); test: NMR titration of 15N-labeled Ub^R42E; format: binding; details: read-out: Dissociation constant, Ub^R42E (NMR titration); Table 2
Outline: (§2)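 Ub point mutants were made by PCR mutagenesis of human wild-type Ub in pET3a, with DpnI digestion and sequence verification. Increasing amounts of unlabeled ubistatin were titrated into 15N-labeled protein in 20 mM phosphate pH 6.8, 0.02% NaN3, 5% D2O, at 23°. Signal shifts and attenuations were tracked in 1H-15N HSQC or SOFAST-HMQC spectra, and spectral perturbations were quantified at each titration step.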

Ub^R42E,R72E [6] = target: T5, Ub^R42E,R72E (Homo sapiens, UniProt P0CG48, R42E/R72E); test: NMR titration of 15N-labeled Ub^R42E,R72E; format: binding
Outline: as §2

Ub [7] = target: T1, Ub; test: ubiB fluorescence anisotropy titration with Ub; format: binding; details: read-out: Kd, Ub (fluorescence anisotropy)
Outline: (§3)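 Fluorescence anisotropy was measured at 21°C in PBS pH 7.4. ubiB was held at 1 μM for Ub2 titrations and 10 μM for Ub, while Ub or Ub2 was varied. Readings were taken in T-configuration, excitation 386 nm, emission 485 nm. Anisotropy change was fitted to a single-site binding model for Kd.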

K48-Ub2 [8] = target: T6, K48-Ub2 (Homo sapiens, UniProt P0CG48); test: ubiB fluorescence anisotropy titration with K48-Ub2; format: binding; details: read-out: Kd, K48-Ub2 (fluorescence anisotropy)
Outline: as §3

K11-Ub2 = K11-Ub2 (Homo sapiens, UniProt P0CG48); test: ubiB fluorescence anisotropy titration with K11-Ub2; format: binding; details: read-out: Kd, K11-Ub2 (fluorescence anisotropy)
Outline: as §3

K63-Ub2 = test: ubiB fluorescence anisotropy titration with K63-Ub2; format: binding, human; details: read-out: Kd, K63-Ub2 (fluorescence anisotropy)
Outline: as §3

Ub [9] = target: T1, Ub; test: 15N T1 relaxation of Ub with ubistatin; format: binding; details: mean (SD) over residues in structured regions
Outline: (§4)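 15N T1 longitudinal relaxation measured with standard pulse sequences at 23°, 600 and 800 MHz with cryoprobes. 15N-labeled human Ub or K48-linked Ub2 was free or mixed with ubistatin in 20 mM phosphate buffer pH 6.8 with 0.02% (w/v) NaN3 and 5% D2O. Values are means with standard deviations averaged over residues in structured regions.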

Ub^72 [10] = target: T2, Ub^72; test: 15N T1 relaxation of Ub^72 with ubistatin; format: binding; details: mean (SD)
Outline: (§5)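 Human Ub and its point mutants were expressed from pET3a and made by PCR mutagenesis. Samples were in 20 mM phosphate buffer (pH 6.8) with 0.02% (w/v) NaN3 and 5% D2O. 15N T1 was measured at 23° on 600 and 800 MHz spectrometers with cryoprobes, using standard pulse sequences.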

Ub^R74A [11] = target: T3, Ub^R74A; test: 15N T1 relaxation of Ub^R74A with ubistatin; format: binding; details: mean (SD)
Outline: as §5

Ub^R74E [12] = target: T4, Ub^R74E; test: 15N T1 relaxation of Ub^R74E with ubistatin; format: binding; details: mean (SD)
Outline: as §5

Ub^R42E,R72E [13] = target: T5, Ub^R42E,R72E; test: 15N T1 relaxation of Ub^R42E,R72E with ubistatin; format: binding; details: mean (SD)
Outline: as §5

K48-Ub2 [14] = target: T6, K48-Ub2; test: 15N T1 relaxation of K48-Ub2 with ubistatin; format: binding; details: mean (SD)
Outline: as §4

Ub [15] = target: T1, Ub; test: SANS of Ub with ubiB; format: binding; details: equimolar ubiB
K48-Ub2 [16] = target: T6, K48-Ub2; test: SANS of K48-Ub2 with ubiB; format: binding; details: equimolar ubiB
Ub [17] = target: T1, Ub; test: NMR competition assay against ubiquilin-1 UBA domain for Ub; format: binding; details: up to 3-fold molar excess
K48-Ub2 [18] = target: T6, K48-Ub2; test: NMR competition assay against ubiquilin-1 UBA domain for K48-Ub2; format: binding
Ubp6 = test: Gel-based assay of K48-Ub2 disassembly by Ubp6; format: biochemical, yeast
Cezanne (OTUD7B) = test: Gel-based assay of K11-Ub2 disassembly by Cezanne; format: biochemical; details: stoichiometric ubiB
OTUB1 = test: Gel-based assay of K48-Ub2 disassembly by OTUB1; format: biochemical; details: stoichiometric ubiB
AMSH = test: Gel-based assay of K63-Ub2 disassembly by AMSH; format: biochemical; details: stoichiometric ubiB
yeast 26S proteasome = test: Gel-based assay of DUB activity of 26S proteasome; format: biochemical
HeLa and RCC4 cells = test: ubiB internalization in live cells by fluorescence microscopy; format: cell-based, human; details: 10 μM ubiB, 6 hrs
Outline: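 HeLa and RCC4 cells were grown in DMEM/10% FBS on glass-bottom dishes, exposed to 10 μM ubiB for 6 hrs, and washed three times in PBS. Plasma membrane was stained with Texas Red wheat germ agglutinin (1:500, 15 min). Live cells were imaged by confocal Z-stacks (63× oil), with 405 nm excitation for ubiB and 555 nm for the membrane probe.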

HeLa cells = test: Perturbation of the Ub landscape in cells; format: cell-based, human

- IC50 ([1]; read-out: IC50, DUB activity of Rpn11 in purified proteasome, deubiquitination): 1.1 µM and 1 µM
- IC50 (CFTR ubiquitination; read-out: IC50, CFTR ubiquitination, titration of ubiB): ~10 µM and 10 µM
- Kd (Ub [2]; read-out: Dissociation constant, Ub (NMR titration), Table 2): 11.3 µM
- decrease in binding affinity, Ub^72 vs Ub (Ub^72 [3]): 6 fold
- Kd (Ub^72 [3]; read-out: Dissociation constant, Ub^72 (NMR titration), Table 2): 73.1 µM
- weakening of ubiB binding, Ub^R74A vs Ub (Ub^R74A [4]): 3.5 fold
- Kd (Ub^R74A [4]; read-out: Dissociation constant, Ub^R74A (NMR titration), Table 2): 40.3 µM
- weakening of ubiB binding, Ub^R74E vs Ub (Ub^R74E [5]): 6 fold
- Kd (Ub^R74E [5]; read-out: Dissociation constant, Ub^R74E (NMR titration), Table 2): 67.6 µM
- Kd (Ub^R42E): 396 µM
- binding to Ub^R42E,R72E (Ub^R42E,R72E [6]): only negligible CSPs
- Kd (Ub^R42E,R72E [6]; read-out: Dissociation constant, Ub^R42E,R72E (NMR titration), Table 2): > 1000 µM
- Kd (Ub [7]): 14 ± 1.6 µM
- Kd (K48-Ub2 [8]): 0.264 ± 0.023 µM
- Kd (K11-Ub2): 1.83 ± 0.05 µM
- Kd (K63-Ub2): 4.88 ± 0.22 µM
- 15N T1 of Ub in the presence of ubistatin (Ub [9]): 660 ± 25 ms
- 15N T1 of Ub^72 in the presence of ubistatin (Ub^72 [10]): 482 (28) ms
- 15N T1 of Ub^R74A in the presence of ubistatin (Ub^R74A [11]): 544 (26) ms
- 15N T1 of Ub^R74E in the presence of ubistatin (Ub^R74E [12]): 556 (28) ms
- 15N T1 of Ub^R42E,R72E in the presence of ubistatin (Ub^R42E,R72E [13]): 493 (27) ms
- 15N T1 of K48-Ub2 in the presence of ubistatin (K48-Ub2 [14]): 942 (66) ms
- Radius of gyration (Rg) of Ub + ubiB (Ub [15]): 17.4 (0.1) Å
- Radius of gyration (Rg) of K48-Ub2 + ubiB (K48-Ub2 [16]): 20.1 (0.1) Å
- competition with UBA for binding to Ub (Ub [17]): outcompetes UBA for binding to Ub
- competition with UBA for binding to K48-Ub2 (K48-Ub2 [18]): outcompeted UBA for binding to K48-Ub2
SMILES: O=S(=O)(O)c1ccc2c(ccc3nn(-c4ccc(/C=C/c5ccc(-n6nc7ccc8cc(S(=O)(=O)O)ccc8c7n6)cc5S(=O)(=O)O)c(S(=O)(=O)O)c4)nc32)c1 [ubiB, Ubistatin B]
- inhibition of deubiquitination ([1]; at 1 μM ubiB): ~50%
- concentration required for complete inhibition of ubiquitination (CFTR ubiquitination): ≥ 100 µM
- CFTR protein modified (ubiquitinated), DMSO control = 100% (CFTR ubiquitination; 100 μM compound, 26°C, 60 min): 18±2%
- inhibition of ubiquitination (CFTR ubiquitination; at 1 μM ubiB): 5-10%
- direct binding to 15N Ub by CSPs (Ub [2]; starting Ub 1 mM): produced CSPs in and around Ub's hydrophobic patch
- effect on disassembly of K48-Ub2 by Ubp6 (Ubp6): concentration-dependent effect
- disassembly of K11-Ub2 by Cezanne (OTUD7B) (Cezanne (OTUD7B)): prevented
- disassembly of K48-Ub2 by OTUB1 (OTUB1): prevented
- disassembly of K63-Ub2 by AMSH (AMSH): prevented
- disassembly of K11-Ub6+ by 26S proteasome (yeast 26S proteasome; 20 hr time course): only trace amounts of cleavage intermediates appeared
- processing of Ubch5b-Ubn by 26S proteasome (yeast 26S proteasome; K11, K48, K63 linkage-specific antibodies): preserved all three linkage types
- toxicity judged by cell morphology (HeLa and RCC4 cells): not toxic
- cell internalization (HeLa and RCC4 cells; no chemical permeabilization): distinct ubiB fluorescence at and within the boundaries of the fluorescently labeled plasma membrane
- Ub conjugates below 70 kDa (HeLa cells; 2 μM ubiB, 8 hrs): greatly diminished
- Ub conjugates, RIPA lysis, Western blot (HeLa cells; 6 hrs ubiB treatment): increases the amount of Ub conjugates

SMILES: O=S(=O)(O)c1cccc2cccc(Nc3ccccc3)c12 [ANS, 8-anilinonaphthalene-1-sulfonic acid, reference compound]
- CSPs in Ub upon titration (Ub [2]): < 0.1 ppm
